Laboratory results from ChEMBL document CHEMBL5380838, “Novel Aryl Sulfonamide Derivatives as NLRP3 Inflammasome Inhibitors for the Potential Treatment of Cancer” (J Med Chem, 2023).
Activity calls are given as the source filed them. No cut-off for these calls is given here.

Tests used:
[1] = test system: THP-1; assay: Suppression of caspase-1 expression in LPS-treated human THP-1 cells at 1 to 1000 nM incubated for 30 mins followed by ATP stimulation for 1 hr by […]; type: functional, cell-based; settings: dose 1-1000 nM, time 90.0 min
Summary of the method: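 PMA-differentiated THP-1 cells (1 × 10^6/well) primed with LPS 1 µg/mL for 3 h, then DMSO or compound in serum-free medium for 30 min, then 5 mM ATP for 1 h. RIPA lysates (20 µg) and concentrated supernatants run on SDS-PAGE and western blotted for NLRP3, ASC, caspase-1 and IL-1β, normalized to GAPDH; three independent experiments.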

[2] = test system: THP-1; assay: Cytotoxicity against human THP-1 cells assessed as reduction in cell viability at 1 uM measured after 48 hrs by RealTime-Glo MT assay; type: toxicity, cell-based; settings: thp-1, 48 h
Summary of the method: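 THP-1 cells (10 × 10^4/well) treated with inhibitors at 1 µM and kept 48 h; RealTime-Glo reagent added, luminescence read every 12 h as a proxy for metabolically active cells; means of RLU ± SEM.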

[3] = Metabolic stability in human liver microsomes assessed as half life measured per mg protein at 1 uM measured upto 60 mins by LC-MS/MS analysis; type: ADME, Microsome
Summary of the method: (§1)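 Pooled human or CD-1 male mouse liver microsomes at 0.5 mg/mL with test compound 1 µM in 50 mM phosphate pH 7.4 and 3 mM MgCl2, preincubated 10 min at 37 °C. Percent parent remaining vs 0 min measured by LC-MS/MS. Cli = k/microsomal conc. × 1000; mean ± SD, n = 2.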

[4] = test system: THP-1; assay: Suppression of caspase-1 p10 expression in LPS-treated human THP-1 cells at 1 to 1000 nM incubated for 30 mins followed by ATP stimulation for 1 hr […]; type: functional, cell-based; settings: dose 1-1000 nM, time 90.0 min
[5] = test system: BMDM; assay: Effect on AIM2 inflammasome activation in LPS-treated mouse BMDM cells assessed as IL-1beta release at 1 uM incubated for 30 mins followed by Poly (dA:dT) stimulation for 4 hrs by ELISA method; type: functional, cell-based; settings: time 270.0 min
Summary of the method: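 BMDMs primed with LPS 100 ng/mL for 3 h, then compound 1 µM in serum-free medium for 30 min, then poly(dA:dT) 1 µg/mL transfected with lipofectamine 2000 for 4 h; supernatant mouse IL-1β by ELISA.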

[6] = test system: BMDM; assay: Effect on NLRP3-ASC interaction in LPS-treated mouse BMDM cells at 1 uM incubated for 30 mins followed by ATP stimulation for 1 hr by co-immunoprecipitation based Western blot analysis; type: functional, cell-based; settings: time 90.0 min
Summary of the method: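 BMDMs (1 × 10^7) primed with LPS 2 h, treated 1 µM compound 30 min, then ATP 1 h; lysed in HEPES/NaCl/glycerol/EDTA/0.5% Triton buffer with protease/phosphatase inhibitors; NLRP3–ASC co-immunoprecipitation, bait eluted in Laemmli buffer, western blot; representative of three independent experiments.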

[7] = Metabolic stability in mouse liver microsomes assessed as intrinsic clearance measured per mg protein at 1 uM measured upto 60 mins by LC-MS/MS analysis; type: ADME, Microsome; settings: read-out: CLH; summary of the method: as §1
[8] = test system: THP-1; assay: Suppression of IL-1beta processing in LPS-treated human THP-1 cells at 1 to 1000 nM incubated for 30 mins followed by ATP stimulation for 1 hr by ELISA method; type: functional, cell-based; settings: dose 1-1000 nM, time 90.0 min
[9] = Half life in C57BL/6 mouse at 25 mg/kg, ip measured for 0.083 to 24 hrs by LC-MS/MS analysis; type: ADME, organism-based; settings: in vivo, time 0.083-24 hrs
Summary of the method: (§2)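 Female C57BL/6 mice, 8 weeks old, 25–30 g, given a single IP dose of 25 mg/kg. Sampling at 5 and 20 min and 1, 2, 3, 6, 8 and 24 h, 3 mice per timepoint; Li-heparin plasma from the cava vein. ACN/MeOH precipitation with diclofenac internal standard, then LC-MS/MS in ESI(−) MRM mode, range 1–2000 ng/mL. Noncompartmental analysis, linear trapezoidal AUC.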

[10] = test system: Mus musculus; assay: Antiinflammatory activity in LPS-induced C57BL/6 mouse assessed as reduction in IL-1beta production in plasma at 25 mg/kg, ip pretreated for 30 mins followed by LPS induction measured after 4 hrs by ELISA method; type: functional, organism-based; settings: time 4.5 hrs
Summary of the method: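 C57BL/6 mice given inhibitor 25 mg/kg IP (vehicle DMSO) 30 min before IP LPS 1 mg/kg; after 4 h, peritoneal exudate and blood collected, plasma from centrifugation 1000g 15 min 4 °C; IL-1β measured by ELISA; mean ± SEM of three independent experiments.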

[11] = test system: B16-F10; assay: Antiproliferative activity against LPS-treated mouse B16-F10 cells co-cultured with mouse peritoneal macrophages assessed as decrease in cell growth at 1 uM incubated for 30 mins followed by ATP stimulation for 1 hr measured after 48 hrs by cell counting method; type: functional, cell-based; settings: time 49.5 hrs
Summary of the method: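 Transwell co-culture (0.4 µm pores), 48 h: peritoneal macrophages from C57BL/6 mice (2 × 10^5, lower well) primed with LPS 1 µg/mL 2 h, then DMSO or compound 1 µM 30 min, then ATP 1 h; B16-F10 cells (2 × 10^3) in upper insert; tumor cells removed after 48 h and counted by image-based cytometer.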

[12] = test system: B16-F10; assay: Effect on pro-IL-1beta expression in cytosolic luciferase-transfected mouse B16-F10 cells xenografted in C57BL/6 mouse at 25 mg/kg, ip administered thrice weekly measured after 14 days by Western blot analysis; type: functional, organism-based; settings: time 14.0 day
Summary of the method: (§3)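 Tumors from luciferase-expressing B16-F10 grafts in C57BL/6 mice, dosed IP at 25 mg/kg thrice weekly (DMSO controls), were excised at endpoint and homogenized in sucrose/HEPES/IGEPAL lysis buffer. Lysates were western blotted and bands expressed as fold ratio over β-actin (n = 5).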

[13] = AUC in C57BL/6 mouse at 25 mg/kg, ip measured for 0.083 to 24 hrs by LC-MS/MS analysis; settings: in vivo
[14] = test system: B16-F10; assay: Effect on cleaved caspase-1 expression in cytosolic luciferase-transfected mouse B16-F10 cells xenografted in C57BL/6 mouse at 25 mg/kg, ip administered thrice weekly measured after 14 days by Western blot analysis; type: functional, organism-based; settings: time 14.0 day; summary of the method: as §3
[15] = Cmax in C57BL/6 mouse at 25 mg/kg, ip measured for 0.083 to 24 hrs by LC-MS/MS analysis; type: ADME, organism-based; design: time upper 24 hrs, dose 25 mg/kg, time lower 0.083 hrs, route ip; settings: in vivo; summary of the method: as §2
[16] = test system: THP-1; assay: Suppression of NLRP3 expression in LPS-treated human THP-1 cells at 1 to 1000 nM incubated for 30 mins followed by ATP stimulation for 1 hr […]; type: functional, cell-based; settings: dose 1-1000 nM, time 90.0 min
[17] = Metabolic stability in mouse liver microsomes assessed as half life measured per mg protein at 1 uM measured upto 60 mins by LC-MS/MS analysis; type: ADME, Microsome; summary of the method: as §1
[18] = test system: B16-F10; assay: Antitumor activity against cytosolic luciferase-transfected mouse B16-F10 cells xenografted in C57BL/6 mouse assessed as tumor reduction at 25 mg/kg, ip administered thrice weekly measured after 14 days by bioluminescence assay; type: functional, organism-based; settings: time 14.0 day
Summary of the method: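 Female C57BL/6 mice aged 6–8 weeks inoculated subcutaneously with 1 × 10^6 B16-F10 cells stably expressing cytosolic luciferase. From day 5, IP dosing of 25 mg/kg thrice weekly, DMSO for controls, five mice per group. Imaging after IP D-luciferin 150 mg/kg under 2.5% isoflurane, read after 15 min. Caliper volume = π/6 × a × b². Tumors excised day 14.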

half-life at 1 µM [3]: 0.508 h | microsomal CLint at 1 µM [7]: 4.8 µL/min/mg | half-life [9]: 9.5 h | AUC [13]: 3880 ng/mL.hr | Cmax [15]: 1670 ng/mL | half-life at 1 µM [17]: 4.8 h
SMILES: CC(C)[C@H](NS(=O)(=O)c1ccc([N+](=O)[O-])cc1)C(=O)Nc1c2c(cc3c1CCC3)CCC2
Activity [1]: inactive | Activity [2]: Non-Toxic | Activity [4]: Active | Activity [5]: inactive | Activity [6]: inactive | Activity [8]: Active | Activity [10]: Active | Activity [11]: Active | Activity [12]: inactive | Activity [14]: inactive | Activity [16]: inactive | Activity [18]: Active
